Measured values of several laboratories.
Target: Death-associated protein kinase 2 (DAPK2, Homo sapiens, UniProt Q9UIK4)

CN(c1nccc(-c2cnn3ncccc23)n1)C1CC1 — remaining binding (binding; 1 µM): 76%
O=C(c1ccc(Nc2ncc(Cl)c(-c3cc4ccccc4s3)n2)cc1)N1CCC(N2CCCC2)CC1 — remaining binding (binding; competition with immobilised ligand; 1 µM): 20%
COc1ccnn2ncc(-c3ccnc(N(C)C)n3)c12 — remaining binding (binding; 1 µM): 91%
FC(F)(F)Oc1cccc(-c2cnc3ccc(-c4ccncc4)nn23)c1 — remaining binding (cell-free assay; competition with immobilised ligand; 5 µM): 66%
N[C@@H]1CCN(c2nccc(-c3cnn4ncccc34)n2)C1 — remaining binding (binding; 1 µM): 100%
COc1cnc(Nc2cccc(S(N)(=O)=O)c2)nc1N1CCN(c2ccccc2)C(=O)C1 — remaining binding (binding; competition with immobilised ligand; 1 µM): 100%
COc1cccc(CNC(=O)c2nc3scc(COCc4ccc(C(=O)O)cc4)c3c(=O)[nH]2)c1 — remaining binding (cell-free assay; competition with immobilised ligand; 1 µM): 83.1%
O=C(c1ccc(Nc2nccc(-c3cc4ccccc4s3)n2)cc1)N1CCC(N2CCCC2)CC1 — remaining binding (binding; competition with immobilised ligand; 1 µM): 19%
Cc1cnn2ncc(-c3ccnc(N(C)C)n3)c2c1 — remaining binding (binding; 1 µM): 87%
Cc1cc(-n2nc(Cc3cc(F)cc(C(F)(F)F)c3)nc2C)ccc1C(N)=O — remaining binding (cell-free assay; competition with immobilised ligand; 1 µM): 95%
CN(C)c1nccc(-c2cnc3ncccn23)n1 — remaining binding (binding; 1 µM): 89%
Cn1nc(C(F)(F)F)cc1-c1cnc(N2CCc3cc(S(=O)(=O)Nc4c(F)cc(Cl)cc4F)cc(N4CCCC4=O)c32)nc1 — remaining binding (cell-free assay; competition with immobilised ligand; 1 µM): 94%
O=C(NCC1CCOCC1)c1n[nH]cc1NC(=O)c1c(F)cccc1F — remaining binding (binding; competition with immobilised ligand; 1 µM): 95%
Nc1c(C(=O)NCc2ccc(C(=O)NCCCC3CCCCC3)cc2)cnn1-c1ccccc1 — remaining binding (cell-free assay; competition with immobilised ligand; 0.1 µM): 100%
COc1cnc(Nc2cccc(S(N)(=O)=O)c2)nc1N1CCN(c2ccccc2)CC1 — remaining binding (binding; competition with immobilised ligand; 1 µM): 78%
O=C(c1ccc(Nc2ncc(Cl)c(-c3ccc(Cl)s3)n2)cc1)N1CCC(N2CCCC2)CC1 — remaining binding (binding; competition with immobilised ligand; 1 µM): 29%
CN(C)C(=O)Cn1cc(-c2nc(C3(c4ccc(-c5cnc(N)nc5)cc4)CC3)no2)cn1 — remaining binding (cell-free assay; competition with immobilised ligand; 1 µM): 86%
c1cnn2ncc(-c3ccnc(N4CCC45COC5)n3)c2c1 — remaining binding (binding; 1 µM): 70%
CS(=O)(=O)N1CCCC(NC(=O)[C@H](CCC2CCCCC2)NC(=O)c2ccc(CNc3ncnc4c3nnn4-c3ccccc3)cc2)C1 (stereo partly shown) — remaining binding (cell-free assay; competition with immobilised ligand; 0.1 µM): 90%
C=CC(=O)N1CCC(C(=O)NCC(=O)N2CCN(c3nc(-c4cnc(N)nc4C(F)F)nc(N4CCOCC4)n3)CC2)CC1 — remaining binding (binding; competition with immobilised ligand; 1 µM): 95%
C[C@H]1CCN(c2nccc(-c3cnn4ncccc34)n2)C1 — remaining binding (binding; 1 µM): 72%
C[C@H](NC(=O)c1cnc2n1[C@](C)(Cc1ccc(C#N)cc1)C(=O)N2c1cc(Cl)c(F)c(Cl)c1)C(=O)NC1(c2ccccn2)CC1 — remaining binding (cell-free assay; competition with immobilised ligand; 1 µM): 100%
